From publication PMC2882528 (Molecular pharmaceutics, 2010) come the findings set out here.

Type in all cases: cell-based, rat
One data set concerns IEC-6 cells. The data set is described as follows: Measurement of intracellular ROS. As to conditions: ritonavir 15 µM, VC 15 µg/ml, EL 20 µg/ml, OA 10 µg/ml, 4 h. Summed up:
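IEC-6 rat intestinal epithelial cells (passages 15-20; DMEM, 10% FBS, 0.1 U/mL insulin, penicillin/streptomycin, 37 °C, 5% CO2) in 12-well plates are exposed for 4 h to test compound with or without antioxidant, all in DMSO. One fraction is used for protein. The other is lysed in 0.1 N NaOH/50% methanol and centrifuged, and fluorescence is read at ex 485/em 520 nm. Results are mean ± SD of 3 independent experiments.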

The subject of another data set is CHOP. The data set is described as follows: Western blot analysis of CHOP. As to conditions: IEC-6 cells, 4 h; for Effect of antioxidant on ritonavir-induced CHOP expression: ritonavir 15 µM.
Data set [1] has as its system IEC-6 stable cell line expressing SEAP. The data set is described as follows: SEAP enzyme activity assay. The note with it: ritonavir 15 µM; VC 15 µg/ml, VE 20 µg/ml, EL 20 µg/ml, OA 10 µg/ml; 24 h. Summed up:
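An IEC-6 line stably transfected with pSEAP reporter plasmid is treated for 24 h with test compound (15 µM) alone or with individual antioxidant. DMSO is the vehicle control and thapsigargin 100 nM is the ER-stress reference. Secreted alkaline phosphatase activity is expressed as percent of vehicle control. Results are mean ± SD of 3 independent experiments.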

On to `CCCCC/C=C\C/C=C\CCCCCCCC(=O)OCC` [ethyl linoleate], for which, in the data set on IEC-6 cells, the “Effect of antioxidant on ritonavir-induced ROS production” value is “able to reduce”. Further, the “Effect of antioxidant on ritonavir-induced CHOP expression” value in the data set with CHOP was “significantly reduced”. The “Effect of antioxidant on ritonavir-induced inhibition of SEAP activity” value in data set [1] was “significantly inhibited”.
Taken in the same sequence, the figures for `CCCCCCCC/C=C\CCCCCCCC(=O)O` [oleic acid] were “able to reduce”, “significantly reduced” and “significantly inhibited”.
`CC(C)c1nc(CN(C)C(=O)N[C@H](C(=O)N[C@@H](Cc2ccccc2)C[C@H](O)[C@H](Cc2ccccc2)NC(=O)OCc2cncs2)C(C)C)cs1` [ritonavir, reference compound]: in the data set on CHOP (15 µM), the CHOP expression result is “significantly induced”.
Take `O=C1O[C@H]([C@@H](O)CO)C(O)=C1O` [vitamin C]: the “Effect of antioxidant on ritonavir-induced ROS production” value in the data set on IEC-6 cells is “able to reduce”. For the same compound, the “Effect of antioxidant on ritonavir-induced CHOP expression” value with CHOP was “significantly reduced”. Also, in data set [1], the “Effect of antioxidant on ritonavir-induced inhibition of SEAP activity” value is “significantly inhibited”.
Regarding vitamin E, the “Effect of antioxidant on ritonavir-induced CHOP expression” value with CHOP is listed as “less effect”. Also, the “Effect of antioxidant on ritonavir-induced inhibition of SEAP activity” value in data set [1] is listed as “significantly inhibited”.
